Activity calls are given as the source filed them. The calls are words filed in the database; no cut-off is given here. Where a SMILES comes first, the peptide text is derived from it. The star is where a group is joined. Propyl(2R-PamO,3-PamO) = CCCCCCCCCCCCCCCC(=O)OC[C@H](C*)OC(=O)CCCCCCCCCCCCCCC; X1 = CCCCCCCCCCCCCCCC(=O)OC[C@@H](C*)OC(=O)CCCCCCCCCCCCCCC; Palmitoyl = CCCCCCCCCCCCCCCC(=O)*

In series [1] the target is Toll-like receptor 2 (Mus musculus) (UniProt Q9QUN7). Put plainly: Agonist activity at TLR2 in H-2b harboring B6 mouse DC assessed as cell maturation by measuring increase in IL-12 p40 production at 0.0625 to 1 uM incubated for 48 hrs by sandwich ELISA. The essentials: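 Supernatants were harvested and IL-12 secretion measured by ELISA. Data shown are one representative of three independent experiments.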
Toll-like receptor 2 (Mus musculus), sequence (Q9QUN7 whole entry): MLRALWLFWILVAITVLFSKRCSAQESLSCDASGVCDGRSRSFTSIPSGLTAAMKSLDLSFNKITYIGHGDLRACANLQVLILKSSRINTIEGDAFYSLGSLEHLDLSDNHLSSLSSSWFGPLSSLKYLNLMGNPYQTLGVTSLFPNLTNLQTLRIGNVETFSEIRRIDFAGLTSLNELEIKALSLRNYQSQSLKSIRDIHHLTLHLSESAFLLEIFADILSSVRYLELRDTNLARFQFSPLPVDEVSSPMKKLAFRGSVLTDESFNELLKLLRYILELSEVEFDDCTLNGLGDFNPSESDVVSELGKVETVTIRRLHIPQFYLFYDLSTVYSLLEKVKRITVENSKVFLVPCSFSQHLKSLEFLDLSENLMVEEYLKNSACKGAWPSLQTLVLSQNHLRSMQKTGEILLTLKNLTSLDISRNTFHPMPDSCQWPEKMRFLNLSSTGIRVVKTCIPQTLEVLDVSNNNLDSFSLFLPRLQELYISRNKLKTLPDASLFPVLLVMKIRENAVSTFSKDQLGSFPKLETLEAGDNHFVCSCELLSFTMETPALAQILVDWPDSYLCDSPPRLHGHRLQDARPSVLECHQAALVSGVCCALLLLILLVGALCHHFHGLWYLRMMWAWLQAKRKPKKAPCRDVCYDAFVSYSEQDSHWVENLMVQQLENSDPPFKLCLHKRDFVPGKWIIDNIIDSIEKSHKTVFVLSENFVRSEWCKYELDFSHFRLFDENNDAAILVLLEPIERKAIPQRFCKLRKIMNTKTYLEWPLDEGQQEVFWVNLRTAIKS

Series [2] addresses Toll-like receptor 2 (Homo sapiens) (UniProt O60603). In words: Agonist activity at human TLR2 expressed in HEK cells assessed as increase in IL-8 production at 25 to 100 nM incubated for 24 hrs by ELISA. It counts as cell-based. As to conditions: HEK293. Summed up: (§1)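 HEK cells transfected with human TLR2 were incubated 24 h with conjugates at 100–25 nM, or with Pam₃CysSK₄ at 100 ng/mL. Receptor activation was read as IL-8 produced in the assay. Error bars are SD.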

Series [3] deals with Toll-like receptor 4 (Homo sapiens) (UniProt O00206). Put plainly: Agonist activity at human TLR4 expressed in HEK cells assessed as increase in IL-8 production at 25 to 100 nM incubated for 24 hrs by ELISA. Format: cell-based. As to conditions: HEK293.
Toll-like receptor 4 (Homo sapiens), sequence (O00206 whole entry): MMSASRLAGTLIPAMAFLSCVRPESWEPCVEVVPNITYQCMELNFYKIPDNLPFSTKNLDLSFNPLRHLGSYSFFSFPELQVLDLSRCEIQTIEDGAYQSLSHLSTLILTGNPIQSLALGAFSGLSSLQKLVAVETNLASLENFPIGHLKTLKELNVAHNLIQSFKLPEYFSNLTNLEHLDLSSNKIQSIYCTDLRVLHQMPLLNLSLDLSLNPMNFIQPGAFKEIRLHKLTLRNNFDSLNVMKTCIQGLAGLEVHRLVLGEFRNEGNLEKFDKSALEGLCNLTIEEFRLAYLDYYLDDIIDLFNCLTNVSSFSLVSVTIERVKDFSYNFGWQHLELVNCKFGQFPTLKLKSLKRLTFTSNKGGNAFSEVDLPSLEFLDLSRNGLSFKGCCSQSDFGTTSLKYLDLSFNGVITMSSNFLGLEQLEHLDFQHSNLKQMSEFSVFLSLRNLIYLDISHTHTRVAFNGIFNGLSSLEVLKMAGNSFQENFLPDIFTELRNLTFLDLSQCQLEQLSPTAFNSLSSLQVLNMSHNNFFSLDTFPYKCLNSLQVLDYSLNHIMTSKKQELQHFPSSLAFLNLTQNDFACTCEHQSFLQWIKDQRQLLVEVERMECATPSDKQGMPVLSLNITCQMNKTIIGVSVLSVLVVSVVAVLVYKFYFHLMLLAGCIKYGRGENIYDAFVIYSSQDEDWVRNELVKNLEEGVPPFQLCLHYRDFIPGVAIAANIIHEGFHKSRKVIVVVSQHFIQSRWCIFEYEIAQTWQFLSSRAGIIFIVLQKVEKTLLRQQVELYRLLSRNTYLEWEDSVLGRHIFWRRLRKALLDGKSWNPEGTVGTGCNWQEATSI
Series [4] in a line: Drug uptake in H-2b harboring B6 mouse DC at 1 uM after 15 mins by confocal microscopic analysis. It counts as ADME. The following applies: in vitro, 0.25 h. The essentials: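 Dendritic cells were exposed to conjugate for 15 min. Uptake and intracellular localisation were imaged by confocal laser scanning microscopy. Images are representative of multiple cells in at least 3 experiments.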

A short description of series [5]: Aqueous solubility of compound. As to conditions: buffer. It counts as physicochemical.
The target in series [6] is Toll-like receptor 2 (Homo sapiens) (UniProt O60603). Put plainly: Agonist activity at human TLR2 expressed in HEK cells assessed as increase in IL-8 production at 100 ng/ml incubated for 24 hrs by ELISA. As to conditions: HEK293. Format: cell-based. The essentials:
as §1

Toll-like receptor 2 (Homo sapiens), sequence (O60603 whole entry): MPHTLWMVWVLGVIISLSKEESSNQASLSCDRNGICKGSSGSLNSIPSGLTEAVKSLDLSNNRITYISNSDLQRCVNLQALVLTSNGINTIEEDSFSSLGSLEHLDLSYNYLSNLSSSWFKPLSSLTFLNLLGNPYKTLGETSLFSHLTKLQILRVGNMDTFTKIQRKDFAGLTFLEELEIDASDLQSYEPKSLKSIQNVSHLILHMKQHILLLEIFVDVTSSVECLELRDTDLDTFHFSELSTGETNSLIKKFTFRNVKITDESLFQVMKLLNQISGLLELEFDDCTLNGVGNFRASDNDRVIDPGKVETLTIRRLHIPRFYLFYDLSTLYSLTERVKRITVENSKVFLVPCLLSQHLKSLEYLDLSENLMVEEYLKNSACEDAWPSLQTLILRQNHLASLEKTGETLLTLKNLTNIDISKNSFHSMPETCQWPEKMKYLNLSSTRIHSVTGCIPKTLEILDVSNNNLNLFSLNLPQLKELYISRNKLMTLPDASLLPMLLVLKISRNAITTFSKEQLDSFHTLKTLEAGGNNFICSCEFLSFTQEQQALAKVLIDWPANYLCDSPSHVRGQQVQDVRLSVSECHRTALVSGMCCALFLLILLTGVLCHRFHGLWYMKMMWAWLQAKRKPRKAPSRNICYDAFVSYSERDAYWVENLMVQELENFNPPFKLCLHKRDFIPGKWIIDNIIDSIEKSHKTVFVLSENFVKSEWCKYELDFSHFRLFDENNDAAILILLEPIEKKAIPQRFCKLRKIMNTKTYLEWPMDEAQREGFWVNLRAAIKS

Regarding `CCCCCCCCCCCCCCCC(=O)N[C@@H](CSC[C@@H](COC(=O)CCCCCCCCCCCCCCC)OC(=O)CCCCCCCCCCCCCCC)C(=O)N[C@@H](CO)C(=O)N[C@@H](CCCCN)C(=O)N[C@@H](CCCCN)C(=O)N[C@@H](CCCCN)C(=O)N[C@@H](CCCCN)C(=O)N[C@@H](CC(=O)O)C(=O)N[C@@H](CCC(=O)O)C(=O)N[C@H](C(=O)N[C@@H](CO)C(=O)NCC(=O)N[C@@H](CC(C)C)C(=O)N[C@@H](CCC(=O)O)C(=O)N[C@@H](CCC(N)=O)C(=O)N[C@@H](CC(C)C)C(=O)N[C@@H](CCC(=O)O)C(=O)N[C@@H](CO)C(=O)N[C@H](C(=O)N[C@H](C(=O)N[C@@H](CC(N)=O)C(=O)N[C@@H](Cc1ccccc1)C(=O)N[C@@H](CCC(=O)O)C(=O)N[C@@H](CCCCN)C(=O)N[C@@H](CC(C)C)C(=O)O)[C@@H](C)CC)[C@@H](C)CC)C(C)C` (Palmitoyl-C(Propyl(2R-PamO,3-PamO))SKKKKDEVSGLEQLESIINFEKL-OH), the result in series [1] and in series [2] was Active. In addition, in series [3], the outcome was inactive.

Regarding `CCCCCCCCCCCCCCCC(=O)N[C@@H](CSC[C@H](COC(=O)CCCCCCCCCCCCCCC)OC(=O)CCCCCCCCCCCCCCC)C(=O)N[C@@H](CO)C(=O)N[C@@H](CCCCN)C(=O)N[C@@H](CCCCN)C(=O)N[C@@H](CCCCN)C(=O)N[C@@H](CCCCN)C(=O)N[C@@H](CC(=O)O)C(=O)N[C@@H](CCC(=O)O)C(=O)N[C@H](C(=O)N[C@@H](CO)C(=O)NCC(=O)N[C@@H](CC(C)C)C(=O)N[C@@H](CCC(=O)O)C(=O)N[C@@H](CCC(N)=O)C(=O)N[C@@H](CC(C)C)C(=O)N[C@@H](CCC(=O)O)C(=O)N[C@@H](CO)C(=O)N[C@H](C(=O)N[C@H](C(=O)N[C@@H](CC(N)=O)C(=O)N[C@@H](Cc1ccccc1)C(=O)N[C@@H](CCC(=O)O)C(=O)N[C@@H](CCCCn1nnc2c1CC[C@H]1[C@@H](CC2)[C@H]1COC(=O)NCCOCCOCCNC(=O)CCCC[N+]1=C(/C=C/C=C/C=C2\N(C)c3ccccc3C2(C)C)C(C)(C)c2ccccc21)C(=O)N[C@@H](CC(C)C)C(=O)O)[C@@H](C)CC)[C@@H](C)CC)C(C)C`, the Drug uptake result in series [4] is “Active”.

With `CCCCCCCCCCCCCCCC(=O)N[C@H](CSC[C@@H](COC(=O)CCCCCCCCCCCCCCC)OC(=O)CCCCCCCCCCCCCCC)C(=O)N[C@H](CO)C(=O)N[C@H](CCCCN)C(=O)N[C@H](CCCCN)C(=O)N[C@H](CCCCN)C(=O)N[C@H](CCCCN)C(=O)N[C@H](CC(=O)O)C(=O)N[C@H](CCC(=O)O)C(=O)N[C@@H](C(=O)N[C@H](CO)C(=O)NCC(=O)N[C@H](CC(C)C)C(=O)N[C@H](CCC(=O)O)C(=O)N[C@H](CCC(N)=O)C(=O)N[C@H](CC(C)C)C(=O)N[C@H](CCC(=O)O)C(=O)N[C@H](CO)C(=O)N[C@@H](C(=O)N[C@@H](C(=O)N[C@H](CC(N)=O)C(=O)N[C@H](Cc1ccccc1)C(=O)N[C@@H](CCC(=O)O)C(=O)N[C@H](CCCCn1nnc2c1CC[C@@H]1[C@H](CC2)[C@@H]1COC(=O)NCCOCCOCCNC(=O)c1ccc(-c2c3ccc(=[N+](C)C)cc-3oc3cc(N(C)C)ccc23)c(C(=O)[O-])c1)C(=O)N[C@@H](CC(C)C)C(=O)O)[C@@H](C)CC)[C@@H](C)CC)C(C)C`, the result in series [1] was inactive. Besides, the solubility entry in series [5] is given as “Insoluble”.

In the case of `CCCCCCCCCCCCCCCC(=O)N[C@@H](CSC[C@@H](COC(=O)CCCCCCCCCCCCCCC)OC(=O)CCCCCCCCCCCCCCC)C(=O)N[C@@H](CO)C(=O)N[C@@H](CCCCN)C(=O)N[C@@H](CCCCN)C(=O)N[C@@H](CCCCN)C(=O)N[C@@H](CCCCN)C(=O)N[C@@H](CC(=O)O)C(=O)N[C@@H](CCC(=O)O)C(=O)N[C@H](C(=O)N[C@@H](CO)C(=O)NCC(=O)N[C@@H](CC(C)C)C(=O)N[C@@H](CCC(=O)O)C(=O)N[C@@H](CCC(N)=O)C(=O)N[C@@H](CC(C)C)C(=O)N[C@@H](CCC(=O)O)C(=O)N[C@@H](CO)C(=O)N[C@H](C(=O)N[C@H](C(=O)N[C@@H](CC(N)=O)C(=O)N[C@@H](Cc1ccccc1)C(=O)N[C@H](CCC(=O)O)C(=O)N[C@@H](CCCCn1nnc2c1CC[C@H]1[C@@H](CC2)[C@H]1COC(=O)NCCOCCOCCNC(=O)CCCC[N+]1=C(/C=C/C=C/C=C2\N(C)c3ccccc3C2(C)C)C(C)(C)c2ccccc21)C(=O)N[C@H](CC(C)C)C(=O)O)[C@H](C)CC)[C@H](C)CC)C(C)C`, the outcome in series [1] and in series [2] was Active. For the same molecule, in series [3], the result was inactive.

Take `CCCCCCCCCCCCCCCC(=O)N[C@@H](CSC[C@H](COC(=O)CCCCCCCCCCCCCCC)OC(=O)CCCCCCCCCCCCCCC)C(=O)N[C@@H](CO)C(=O)N[C@@H](CCCCN)C(=O)N[C@@H](CCCCN)C(=O)N[C@@H](CCCCN)C(=O)N[C@@H](CCCCN)C(=O)N[C@@H](CC(=O)O)C(=O)N[C@@H](CCC(=O)O)C(=O)N[C@H](C(=O)N[C@@H](CO)C(=O)NCC(=O)N[C@@H](CC(C)C)C(=O)N[C@@H](CCC(=O)O)C(=O)N[C@@H](CCC(N)=O)C(=O)N[C@@H](CC(C)C)C(=O)N[C@@H](CCC(=O)O)C(=O)N[C@@H](CO)C(=O)N[C@H](C(=O)N[C@H](C(=O)N[C@@H](CC(N)=O)C(=O)N[C@@H](Cc1ccccc1)C(=O)N[C@@H](CCC(=O)O)C(=O)N[C@@H](CCCCN)C(=O)N[C@@H](CC(C)C)C(=O)O)[C@@H](C)CC)[C@@H](C)CC)C(C)C` (Palmitoyl-C(X1)SKKKKDEVSGLEQLESIINFEKL-OH): the outcome in series [1], in series [2] and in series [3] was inactive.

Take `CCCCCCCCCCCCCCCC(=O)N[C@H](CSC[C@H](COC(=O)CCCCCCCCCCCCCCC)OC(=O)CCCCCCCCCCCCCCC)C(=O)N[C@H](CO)C(=O)N[C@H](CCCCN)C(=O)N[C@H](CCCCN)C(=O)N[C@H](CCCCN)C(=O)N[C@H](CCCCN)C(=O)N[C@H](CC(=O)O)C(=O)N[C@H](CCC(=O)O)C(=O)N[C@@H](C(=O)N[C@H](CO)C(=O)NCC(=O)N[C@H](CC(C)C)C(=O)N[C@H](CCC(=O)O)C(=O)N[C@H](CCC(N)=O)C(=O)N[C@H](CC(C)C)C(=O)N[C@H](CCC(=O)O)C(=O)N[C@H](CO)C(=O)N[C@@H](C(=O)N[C@@H](C(=O)N[C@H](CC(N)=O)C(=O)N[C@H](Cc1ccccc1)C(=O)N[C@@H](CCC(=O)O)C(=O)N[C@H](CCCCn1nnc2c1CC[C@@H]1[C@H](CC2)[C@@H]1COC(=O)NCCOCCOCCNC(=O)c1ccc(-c2c3ccc(=[N+](C)C)cc-3oc3cc(N(C)C)ccc23)c(C(=O)[O-])c1)C(=O)N[C@@H](CC(C)C)C(=O)O)[C@@H](C)CC)[C@@H](C)CC)C(C)C`: the outcome in series [1] was Active. In series [5], the solubility entry is “Insoluble”.

As to `CCCCCCCCCCCCCCCC(=O)N[C@@H](CSC[C@H](COC(=O)CCCCCCCCCCCCCCC)OC(=O)CCCCCCCCCCCCCCC)C(=O)N[C@@H](CO)C(=O)N[C@@H](CCCCN)C(=O)N[C@@H](CCCCN)C(=O)N[C@@H](CCCCN)C(=O)N[C@@H](CCCCN)C(=O)N[C@@H](CC(=O)O)C(=O)N[C@@H](CCC(=O)O)C(=O)N[C@H](C(=O)N[C@@H](CO)C(=O)NCC(=O)N[C@@H](CC(C)C)C(=O)N[C@@H](CCC(=O)O)C(=O)N[C@@H](CCC(N)=O)C(=O)N[C@@H](CC(C)C)C(=O)N[C@@H](CCC(=O)O)C(=O)N[C@@H](CO)C(=O)N[C@H](C(=O)N[C@H](C(=O)N[C@@H](CC(N)=O)C(=O)N[C@@H](Cc1ccccc1)C(=O)N[C@H](CCC(=O)O)C(=O)N[C@@H](CCCCn1nnc2c1CC[C@H]1[C@@H](CC2)[C@H]1COC(=O)NCCOCCOCCNC(=O)CCCC[N+]1=C(/C=C/C=C/C=C2\N(C)c3ccccc3C2(C)C)C(C)(C)c2ccccc21)C(=O)N[C@H](CC(C)C)C(=O)O)[C@H](C)CC)[C@H](C)CC)C(C)C`, the result in series [1], in series [2] and in series [3] was inactive.

Consider `CCCCCCCCCCCCCCCC(=O)N[C@@H](CSC[C@@H](COC(=O)CCCCCCCCCCCCCCC)OC(=O)CCCCCCCCCCCCCCC)C(=O)N[C@@H](CO)C(=O)N[C@@H](CCCCN)C(=O)N[C@@H](CCCCN)C(=O)N[C@@H](CCCCN)C(=O)N[C@@H](CCCCN)C(=O)N[C@@H](CC(=O)O)C(=O)N[C@@H](CCC(=O)O)C(=O)N[C@H](C(=O)N[C@@H](CO)C(=O)NCC(=O)N[C@@H](CC(C)C)C(=O)N[C@@H](CCC(=O)O)C(=O)N[C@@H](CCC(N)=O)C(=O)N[C@@H](CC(C)C)C(=O)N[C@@H](CCC(=O)O)C(=O)N[C@@H](CO)C(=O)N[C@H](C(=O)N[C@H](C(=O)N[C@@H](CC(N)=O)C(=O)N[C@@H](Cc1ccccc1)C(=O)N[C@@H](CCC(=O)O)C(=O)N[C@@H](CCCCn1nnc2c1CC[C@H]1[C@@H](CC2)[C@H]1COC(=O)NCCOCCOCCNC(=O)CCCC[N+]1=C(/C=C/C=C/C=C2\N(C)c3ccccc3C2(C)C)C(C)(C)c2ccccc21)C(=O)N[C@@H](CC(C)C)C(=O)O)[C@@H](C)CC)[C@@H](C)CC)C(C)C`, for which the Drug uptake entry in series [4] is recorded as “Active”.

For the molecule `CCCCCCCCCCCCCCCC(=O)N[C@@H](CSC[C@@H](COC(=O)CCCCCCCCCCCCCCC)OC(=O)CCCCCCCCCCCCCCC)C(=O)N[C@@H](CO)C(=O)N[C@@H](CCCCN)C(=O)N[C@@H](CCCCN)C(=O)N[C@@H](CCCCN)C(=O)N[C@@H](CCCCN)C(=O)O` (Palmitoyl-C(Propyl(2R-PamO,3-PamO))SKKKK-OH), the result in series [6] was Active.
